KCNQ1 pot: human KCNQ1 channel potentiation or activation; P51787; CHO-K1 KCNQ1, thallium flux FluxOR fluorescence; stronger effect = higher value; B-score at 10 µM; actives 0.35% (n = 310,000);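 active = fluorescence ratio B-score, a plate-corrected score, at least three library SD, with initial intensity B-score within 5 SD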
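assay system = CHO-K1 cells stably expressing KCNQ1 | medium = assay buffer, equal DMSO in all wells | timing = 37 °C overnight plating, 90-min dark dye load, 20-min compound pretreatment | measured by = kinetic FluxOR thallium fluorescence, 10-s 1-Hz baseline, 110-s post-stimulus read | measure = fluorescence change relative to baseline, converted to B score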
hERG protect: hERG (human) protection from proarrhythmic block | Q12809 | CHO-hERG, FluxOR thallium flux, dofetilide IC70 present | activation (rescue from dofetilide block), less the hit threshold, % at 10 µM | actives 0.51% (n = 310,000) | AID 1511;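 active = activation above the mean of controls blocked by dofetilide plus 5 SD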;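 also: thallium influx through hERG after potassium depolarization seen as dye fluorescence rise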
KCNQ1 block: blocks the human KCNQ1 potassium channel | P51787 | CHO-K1 KCNQ1, FluxOR thallium flux fluorescence; stronger effect = higher value | B-score at 10 µM | actives 1.3% (n = 310,000) | AID 2642;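 active = compounds whose thallium flux B-score, printed positive for inhibition, exceeds three library SD while starting fluorescence stays within three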;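 also: channel opened by potassium depolarization with thallium stimulus after 20 min compound exposure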
KCNK9 inh: inhibitors of human KCNK9 two-pore domain potassium channel; HEK293 KCNK9, FluxOR thallium flux fluorescence; stronger effect = lower value; Q9NPC2; actives 1.2% (n = 310,000); B-score at 10 µM;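 active = ratio B-score over 3 SD below the library mean, with starting fluorescence within 5 SD of its mean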;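 also: negative B-score means less thallium flux so channel inhibition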
KCNK3 block: human KCNK3 channel inhibition, primary screen. CHO-KCNK3 thallium flux, FluxOR fluorescence; stronger effect = lower value. B-score at 10 µM. actives 0.84% (n = 340,000). AID 602410;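 active = B-score under library mean minus 4 SD, starting fluorescence ratio at most library mean plus 5 SD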;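 also: more negative B-score means stronger inhibition of thallium flux through KCNK3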
Target sequence (O14649 whole entry, looked up): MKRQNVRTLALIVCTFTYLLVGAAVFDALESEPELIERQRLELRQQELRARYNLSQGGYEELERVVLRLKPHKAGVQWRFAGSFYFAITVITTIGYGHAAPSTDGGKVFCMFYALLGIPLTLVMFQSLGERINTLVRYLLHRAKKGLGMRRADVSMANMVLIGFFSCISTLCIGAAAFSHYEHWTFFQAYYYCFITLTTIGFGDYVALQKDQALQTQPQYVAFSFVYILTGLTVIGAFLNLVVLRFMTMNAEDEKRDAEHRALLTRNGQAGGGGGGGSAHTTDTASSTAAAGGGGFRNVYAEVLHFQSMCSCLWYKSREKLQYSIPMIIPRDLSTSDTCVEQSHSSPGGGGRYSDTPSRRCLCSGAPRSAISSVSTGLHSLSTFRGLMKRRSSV
KCNK9 block conf: human KCNK9 inhibitor confirmation; inhibition, % at 10 µM; shares compounds with KCNK9 inh; HEK293 KCNK9 cells, FluxOR thallium flux fluorescence; actives 43% (n = 4,900);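 active = thallium signal inhibited by more than 5 SD of the compound-free buffer control wells, on both duplicate plates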;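 also: 0% = assay buffer control wells without compound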
Kir21 sel: tests whether KCNK9 modulators also affect mouse Kir2.1. Kir2.1 cells, FluxOR thallium flux fluorescence. shares compounds with KCNK9 inh. inhibition, % at 10 µM. actives 4% (n = 4,900);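 active = thallium signal drop more than 5 SD beyond the mean of the no-compound control wells, seen in both duplicate plates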;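 also: signal is fluorescence rise after thallium addition divided by baseline fluorescence; plate controls were assay buffer only for no effect and full block by chlorpromazine control for full effect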
HEK293 Tl ctr: non-induced cell nonspecific activity of KCNK9 modulators; shares compounds with KCNK9 inh; non-induced KCNK9-HEK293, FluxOR thallium flux; inhibition, % at 10 µM; actives 40% (n = 4,900);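 active = thallium signal drop beyond 5 SD of the untreated control mean, on both duplicate plates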;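 also: plate controls were buffer only IC0 wells for no effect and SID17386958 at its maximal inhibitory level for full effect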
Numbers without * were called inactive; i = inactive; . = no result given. Shown are actives, neighbours in structure and some others; about 3.1% of the full set was active somewhere.

SMILES | KCNQ1 pot | hERG protect | KCNQ1 block | KCNK9 inh | KCNK3 block | KCNK9 block conf | Kir21 sel | HEK293 Tl ctr
CCCCn1c(=O)c(C(=O)NCc2ccncc2)c(O)c2ccccc21 | i | -6 | i | i | i | . | . | .
CC(C)=CCc1c(O)cc2c(c1O)C(=O)CC(c1ccc(O)cc1)O2 (stereo unspecified) | i | -20 | i | -17* | i | i | i | i
C/C(=N\N1CCCCC1c1cccnc1)c1c(O)n(C2CCCCC2)c(=S)[nH]c1=O (stereo unspecified) | i | -10 | i | -14* | i | 75%* | i | 56%*
CCc1ccc(N2C(=O)NC(=O)/C(=C/c3cccn3CCOc3ccc(C(C)CC)cc3)C2=O)cc1 (stereo unspecified) | i | -2 | i | i | i | i | i | i
CSc1ccc(C(=O)C2CCCN(Cc3cc4ccccc4[nH]3)C2)cc1 (stereo unspecified) | i | -26 | i | i | i | i | 50%* | i
ClCCN(CCCl)c1ccc(C2=NCCc3ccccc32)cc1 | . | . | . | . | i | . | . | .
CCOC(=O)c1c(NS(=O)(=O)c2ccccc2)n(CCCOC)c2nc3ccccc3nc12 | i | 8.4* | i | i | i | . | . | .
COc1ccc(OC)c(NP(=O)(Oc2ccccc2)Oc2ccccc2)c1 | i | -5 | i | i | i | . | . | .
COc1ccc2c(c1)C1(C(=O)O)CC=CCC1(C(=O)O)C2 (stereo unspecified) | . | . | . | . | i | . | . | .
CC1=C(C/C(C)=C/c2ccccc2)/C(=C/CO)[C@H](O)[C@](C)(O)C12CC2 | i | -3 | i | i | i | . | . | .
CCCCCCCSc1cc(OC)c(CCN(C)C)cc1OC | i | -26 | i | i | i | . | . | .
Clc1cnc(Oc2ccc(Oc3ncc(Cl)cc3Cl)cc2)c(Cl)c1 | i | -6 | i | i | i | i | i | i
CCC1(Cc2ccccc2)C(=O)NC(=S)N(C)C1=O (stereo unspecified) | . | . | . | . | i | . | . | .
CCOC(=O)C1(CCOc2ccccc2)CCN(Cc2ccccc2OC)CC1 | i | -11 | i | i | i | i | i | i
Oc1c(Cl)c(Cl)c(Cl)c(Cl)c1Cl | i | -14 | i | i | i | i | i | i
CCC(CC)C1C(C#N)=C(N)Oc2c1c(=O)oc1ccccc21 (stereo unspecified) | i | -5 | i | i | i | . | . | .
O=C1/C(=C\c2ccncc2)N2CCC1CC2 | i | -2 | i | i | i | . | . | .
CCCCN1CCC(O)(c2ccccc2)C(C(=O)c2ccccc2)C1 (stereo unspecified) | i | -12 | i | i | i | i | i | i
O=C1NCCCCC1(Cl)Cl | . | . | . | . | i | . | . | .
CCOC(=O)C1(CCc2ccccc2)CCN(Cc2cccc3cnccc23)CC1 | i | -15 | i | i | i | i | i | i
COc1ccccc1N1CCN(Cc2cc(C)c(C)cc2O)CC1 | i | -3 | i | i | i | . | . | .
CCCCC/C(=N\O)c1c[nH]c2ccccc12 | i | -6 | i | -13* | i | 56%* | i | 25%*
COc1ccccc1OCCCn1cc(C(=O)c2ccco2)c2ccccc21 | i | -10 | i | -9.8* | i | 32%* | i | i
CCC(=NCc1cc(OC)cc(OC)c1)c1c(O)n(C2CCCCC2)c(=O)[nH]c1=O | i | -11 | i | i | i | . | . | .
OC(CN1CC=C(c2ccccc2)CC1)c1ccccc1 (stereo unspecified) | i | -5 | i | i | i | . | . | .
CC1=C(C)CC2(C(=O)NC(=S)NC2=O)C(C)C1 (stereo unspecified) | . | . | . | . | i | . | . | .
Cc1ccc(CN2CCCN(Cc3ccc(C)cc3)S2(=O)=O)cc1 | i | -4 | i | i | i | i | i | i
COc1ccc(OC)c(NP(=O)(Oc2ccc(Cl)cc2)Oc2ccc(Cl)cc2)c1 | i | -6 | i | -11* | i | 76%* | i | 44%*

Screening data (PubChem)
